According to ChEMBL document CHEMBL1629503, “Novel conformationally restricted triazole derivatives with potent antifungal activity” (2010):
Values after ≈ are worked out from the molar mass of the structure shown.

Columns and labels:
Assay type in all cases: functional
Candida albicans = experiment: Antifungal activity against Candida albicans after 24 hrs by serial dilution method
Summary of the method: (§1)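 Broth microdilution MIC per NCCLS recommendations in 96-well plates, using RPMI 1640 buffered with 0.165 M MOPS. Strains were ATCC or clinical isolates. Compounds were dissolved in DMSO and serially diluted in medium. Yeasts were incubated at 35 °C and growth was read at 24 h. MIC80 is the lowest concentration giving […] of control growth (turbidity).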

Cryptococcus neoformans = experiment: Antifungal activity against Cryptococcus neoformans after 72 hrs by serial dilution method
Summary of the method: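 Yeast MIC by NCCLS serial microdilution in RPMI 1640 with 0.165 M MOPS, using an ATCC strain or clinical isolate. Test agents came from DMSO stocks diluted in medium. Incubation was at 35 °C with the read at 72 h. MIC80 is the lowest concentration at which turbidity was […] of drug-free control growth.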

Candida tropicalis = experiment: Antifungal activity against Candida tropicalis after 24 hrs by serial dilution method; summary of the method: as §1
Candida parapsilosis = experiment: Antifungal activity against Candida parapsilosis after 24 hrs by serial dilution method; settings: Lodderomyces parapsilosis; summary of the method: as §1
Kluyveromyces marxianus = experiment: Antifungal activity against Candida kefyr after 24 hrs by serial dilution method; summary of the method: as §1
Trichophyton rubrum = experiment: Antifungal activity against Trichophyton rubrum after 7 days by serial dilution method; settings: 168 h
Summary of the method: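 Dermatophyte MIC by NCCLS-based serial dilution in 96-well plates, in RPMI 1640 buffered with 0.165 M MOPS. Compounds were dissolved in DMSO and diluted in growth medium. Incubation was at 28 °C. Strain was ATCC or clinical isolate. MIC80 is the lowest concentration reducing turbidity to […] of growth control.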

Aspergillus fumigatus = experiment: Antifungal activity against Aspergillus fumigatus after 7 days by serial dilution method; settings: 168 h
Summary of the method: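 Mould susceptibility by NCCLS serial dilution in 96-well plates, using MOPS-buffered (0.165 M) RPMI 1640 medium. Compounds were dissolved in DMSO and serially diluted in medium. Isolates were from ATCC or clinical sources. The endpoint MIC80 is the lowest concentration giving turbidity […] of control growth.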

SMILES	MIC80 (Candida albicans)	MIC80 (Cryptococcus neoformans)	MIC80 (Candida tropicalis)	MIC80 (Candida parapsilosis)	MIC80 (Kluyveromyces marxianus)	MIC80 (Trichophyton rubrum)	MIC80 (Aspergillus fumigatus)
CN(CC(O)(Cn1cncn1)c1ccc(F)cc1F)C1CCN(Cc2ccc(Cl)c(Cl)c2)CC1 (stereo not given)	0.0625 mg/L (≈ 0.122 µM)	0.25 mg/L (≈ 0.49 µM)	0.0625 mg/L (≈ 0.122 µM)	0.0625 mg/L (≈ 0.122 µM)	0.25 mg/L (≈ 0.49 µM)	0.25 mg/L (≈ 0.49 µM)	4 mg/L (≈ 7.84 µM)
CN(CC(O)(Cn1cncn1)c1ccc(F)cc1F)C1CCN(Cc2ccccc2)CC1 (stereo not given)	0.25 mg/L (≈ 0.566 µM)	1 mg/L (≈ 2.26 µM)	1 mg/L (≈ 2.26 µM)	0.25 mg/L (≈ 0.566 µM)	1 mg/L (≈ 2.26 µM)	1 mg/L (≈ 2.26 µM)	64 mg/L (≈ 145 µM)
CN(CC(O)(Cn1cncn1)c1ccc(F)cc1F)C1CCN(Cc2ccc([N+](=O)[O-])cc2)CC1 (stereo not given)	0.0625 mg/L (≈ 0.128 µM)	0.25 mg/L (≈ 0.514 µM)	0.25 mg/L (≈ 0.514 µM)	0.0625 mg/L (≈ 0.128 µM)	1 mg/L (≈ 2.06 µM)	0.25 mg/L (≈ 0.514 µM)	4 mg/L (≈ 8.22 µM)
CN(CC(O)(Cn1cncn1)c1ccc(F)cc1F)C1CCN(Cc2ccc(Br)cc2)CC1 (stereo not given)	0.0625 mg/L (≈ 0.12 µM)	0.25 mg/L (≈ 0.48 µM)	0.25 mg/L (≈ 0.48 µM)	0.0625 mg/L (≈ 0.12 µM)	1 mg/L (≈ 1.92 µM)	0.25 mg/L (≈ 0.48 µM)	4 mg/L (≈ 7.69 µM)
CN(CC(O)(Cn1cncn1)c1ccc(F)cc1F)C1CCN(Cc2ccccc2Cl)CC1 (stereo not given)	0.25 mg/L (≈ 0.525 µM)	0.25 mg/L (≈ 0.525 µM)	0.25 mg/L (≈ 0.525 µM)	0.0625 mg/L (≈ 0.131 µM)	1 mg/L (≈ 2.1 µM)	1 mg/L (≈ 2.1 µM)	4 mg/L (≈ 8.4 µM)
CN(CC(O)(Cn1cncn1)c1ccc(F)cc1F)C1CCN(Cc2ccc(Cl)cc2Cl)CC1 (stereo not given)	0.0625 mg/L (≈ 0.122 µM)	0.25 mg/L (≈ 0.49 µM)	0.0625 mg/L (≈ 0.122 µM)	0.0625 mg/L (≈ 0.122 µM)	0.25 mg/L (≈ 0.49 µM)	0.25 mg/L (≈ 0.49 µM)	4 mg/L (≈ 7.84 µM)
CN(CC(O)(Cn1cncn1)c1ccc(F)cc1F)C1CCN(Cc2cccc(Cl)c2)CC1 (stereo not given)	0.0625 mg/L (≈ 0.131 µM)	0.0625 mg/L (≈ 0.131 µM)	0.25 mg/L (≈ 0.525 µM)	0.0625 mg/L (≈ 0.131 µM)	1 mg/L (≈ 2.1 µM)	0.25 mg/L (≈ 0.525 µM)	1 mg/L (≈ 2.1 µM)
CN(CC(O)(Cn1cncn1)c1ccc(F)cc1F)C1CCN(Cc2ccc(C#N)cc2)CC1 (stereo not given)	0.0625 mg/L (≈ 0.134 µM)	0.0625 mg/L (≈ 0.134 µM)	0.25 mg/L (≈ 0.536 µM)	0.25 mg/L (≈ 0.536 µM)	0.0625 mg/L (≈ 0.134 µM)	0.0625 mg/L (≈ 0.134 µM)	1 mg/L (≈ 2.14 µM)
CN(CC(O)(Cn1cncn1)c1ccc(F)cc1F)C1CCN(Cc2cccc(Br)c2)CC1 (stereo not given)	0.0625 mg/L (≈ 0.12 µM)	0.25 mg/L (≈ 0.48 µM)	0.0625 mg/L (≈ 0.12 µM)	0.0625 mg/L (≈ 0.12 µM)	0.25 mg/L (≈ 0.48 µM)	0.25 mg/L (≈ 0.48 µM)	1 mg/L (≈ 1.92 µM)
CN(CC(O)(Cn1cncn1)c1ccc(F)cc1F)C1CCN(Cc2ccccc2F)CC1 (stereo not given)	0.25 mg/L (≈ 0.544 µM)	0.25 mg/L (≈ 0.544 µM)	0.25 mg/L (≈ 0.544 µM)	0.25 mg/L (≈ 0.544 µM)	0.25 mg/L (≈ 0.544 µM)	1 mg/L (≈ 2.18 µM)	16 mg/L (≈ 34.8 µM)
CN(CC(O)(Cn1cncn1)c1ccc(F)cc1F)C1CCN(Cc2ccc(F)cc2)CC1 (stereo not given)	0.25 mg/L (≈ 0.544 µM)	0.25 mg/L (≈ 0.544 µM)	0.25 mg/L (≈ 0.544 µM)	0.25 mg/L (≈ 0.544 µM)	0.25 mg/L (≈ 0.544 µM)	1 mg/L (≈ 2.18 µM)	16 mg/L (≈ 34.8 µM)
COc1cccc(CN2CCC(N(C)CC(O)(Cn3cncn3)c3ccc(F)cc3F)CC2)c1 (stereo not given)	0.25 mg/L (≈ 0.53 µM)	0.25 mg/L (≈ 0.53 µM)	0.25 mg/L (≈ 0.53 µM)	0.25 mg/L (≈ 0.53 µM)	0.25 mg/L (≈ 0.53 µM)	1 mg/L (≈ 2.12 µM)	64 mg/L (≈ 136 µM)
Cc1ccccc1CN1CCC(N(C)CC(O)(Cn2cncn2)c2ccc(F)cc2F)CC1 (stereo not given)	0.0625 mg/L (≈ 0.137 µM)	0.25 mg/L (≈ 0.549 µM)	0.25 mg/L (≈ 0.549 µM)	0.25 mg/L (≈ 0.549 µM)	0.25 mg/L (≈ 0.549 µM)	1 mg/L (≈ 2.2 µM)	64 mg/L (≈ 140 µM)
CC(C)c1ccc(CN2CCC(N(C)CC(O)(Cn3cncn3)c3ccc(F)cc3F)CC2)cc1 (stereo not given)	0.0156 mg/L (≈ 0.0323 µM)	0.25 mg/L (≈ 0.517 µM)	0.25 mg/L (≈ 0.517 µM)	0.25 mg/L (≈ 0.517 µM)	0.25 mg/L (≈ 0.517 µM)	0.25 mg/L (≈ 0.517 µM)	16 mg/L (≈ 33.1 µM)
OC(Cn1cncn1)(Cn1cncn1)c1ccc(F)cc1F [FLUCONAZOLE]	0.25 mg/L (≈ 0.816 µM)	0.0625 mg/L (≈ 0.204 µM)	1 mg/L (≈ 3.27 µM)	0.25 mg/L (≈ 0.816 µM)	1 mg/L (≈ 3.27 µM)	1 mg/L (≈ 3.27 µM)	> 64 mg/L
